This is an account of results in ChEMBL document CHEMBL1145999, “Synthesis and Ca2+-mobilizing activity of purine-modified mimics of adenophostin A: a model for the adenophostin-Ins(1,4,5)P3 receptor interaction” (J Med Chem, 2003).

The species named for test [1] is Rattus norvegicus. Kind of test: Effective concentration causing half-maximal [Ca2+] release in rat hepatocytes. The conditions noted are these: Hepatocyte. Format: functional. The procedure, abridged:
(§1)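 Permeabilized rat hepatocytes loaded with 45Ca2+ to steady state for 5 min at 37 °C in cytosol-like medium (pH 7.0, free Ca2+ 200 nM) with ATP 1.5 mM, creatine phosphate/creatine phosphokinase and FCCP 10 µM. Thapsigargin 1.25 µM added; 30 s later, agonist for 60 s; store 45Ca2+ measured by rapid filtration. Four-parameter logistic fit gave maximal response, EC50, Hill slope. Means ± SEM.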

The species named for test [2] is Rattus norvegicus. Kind of test: The % of actively accumulated [Ca2+] released by a maximally effective concentration of the compound. It counts as functional. The procedure, abridged: as §1
A short description of test [3]: Hill coefficient was determined. Format: functional. The procedure, abridged:
as §1

Test [4] is filed under the species Rattus norvegicus. Kind of test: Potency for [Ca2+] release in rat hepatocytes with respect to compound 2. The conditions noted are these: Hepatocyte.

Consider `COc1ncnc2c1ncn2C1O[C@H](CO)[C@H](O[C@@H]2OC(CO)[C@H](OP(=O)(O)O)C(OP(=O)(O)O)[C@@H]2O)[C@@H]1OP(=O)(O)O` (some centres not stated), for which the response in the test filed under Rattus norvegicus [1] was half-maximal at 19 nM (EC50). Further, in the test listed under Rattus norvegicus [2], the Max response is 34%. For the same compound, the Hill slope in test [3] was determined as 3.8. The same compound came in with a relative potency in the test listed under Rattus norvegicus [4] of 0.57.
In turn, `CNc1nc(OC)nc2c1ncn2C1O[C@H](CO)[C@H](O[C@@H]2OC(CO)[C@H](OP(=O)(O)O)C(OP(=O)(O)O)[C@@H]2O)[C@@H]1OP(=O)(O)O` (some centres not stated) showed an EC50 in the test listed under Rattus norvegicus [1] of 82 nM. Besides, the Max response in the test filed under Rattus norvegicus [2] was 34%. In addition, in test [3], the Hill slope was determined as 8.8. For the same compound, the relative potency in the test listed under Rattus norvegicus [4] came to 0.17.
In the case of `Nc1ncnc2c1ncn2C1O[C@H](CO)[C@H](O[C@@H]2OC(CO)[C@H](OP(=O)(O)O)C(OP(=O)(O)O)[C@@H]2O)[C@@H]1OP(=O)(O)O` (some centres not stated), the EC50 in the test filed under Rattus norvegicus [1] amounted to 14 nM. Further, the Max response in the test filed under Rattus norvegicus [2] amounted to 35%. The compound also yielded a Hill slope in test [3] of 2.4. The relative potency in the test filed under Rattus norvegicus [4] was 1.
As to `O=P(O)(O)OC1[C@@H](OP(=O)(O)O)C(CO)O[C@@H](O[C@@H]2[C@H](OP(=O)(O)O)C(n3cnc4c(NC5CCCCC5)ncnc43)O[C@@H]2CO)[C@H]1O` (some centres not stated), in the test listed under Rattus norvegicus [1], the EC50 came out at 25 nM. Besides, in the test filed under Rattus norvegicus [2], the Max response came out at 45%. The compound also showed a Hill slope in test [3] of 2.3. In the test filed under Rattus norvegicus [4], this compound came in with a relative potency of 0.56.
Taken in the same sequence, the figures for `O=P(O)(O)O[C@@H]1[C@H](O)[C@H](O)[C@@H](OP(=O)(O)O)[C@H](OP(=O)(O)O)[C@H]1O` [INS(1,4,5)P3] were 185 nM, 35%, 2.3 and 0.08.
On the same counts, the results for `O=P(O)(O)OC1[C@@H](OP(=O)(O)O)C(CO)O[C@@H](O[C@@H]2[C@H](OP(=O)(O)O)C(n3cnc4c(NC5CCCC5)ncnc43)O[C@@H]2CO)[C@H]1O` (some centres not stated) are 13 nM, 35%, 2.2 and 0.77.
On to `CN(C)c1ncnc2c1ncn2C1O[C@H](CO)[C@H](O[C@@H]2OC(CO)[C@H](OP(=O)(O)O)C(OP(=O)(O)O)[C@@H]2O)[C@@H]1OP(=O)(O)O` (some centres not stated), for which a half-maximal response in the test filed under Rattus norvegicus [1] (EC50) required 19 nM. For the same compound, the Max response in the test listed under Rattus norvegicus [2] is reported as 39%. This compound registered a Hill slope in test [3] of 2.1. In the test filed under Rattus norvegicus [4], the relative potency is 0.82.
In the test filed under Rattus norvegicus [1], `CNc1ncnc2c1ncn2C1O[C@H](CO)[C@H](O[C@@H]2OC(CO)[C@H](OP(=O)(O)O)C(OP(=O)(O)O)[C@@H]2O)[C@@H]1OP(=O)(O)O` (some centres not stated) gave a half-maximal effective concentration (EC50) of 13 nM. Also, the Max response in the test filed under Rattus norvegicus [2] is on record as 37%. For the same compound, in test [3], the Hill slope came out at 2.1. In the test filed under Rattus norvegicus [4], this compound had a relative potency of 0.8.
